# Screening data: PubChem BioAssay, The Scripps Research Institute Molecular Screening Center
# GalR3 antag = antagonists of human GalR3; HEK293 GalR3-CNG cAMP membrane potential fluorescence; galR3 body fused to GalR1 C-terminus; 360,000 tested, 0.44% active; O60755; inhibition, % at 3 µM;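 active means inhibition above the screen-wide average plus 3 SD, cut at about 13% in these data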;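 further: forskolin and galanin both at EC90 stimulate the cells; cAMP rise reported by CNG channel membrane potential dye signal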
# OX1R antag-1 = antagonists of human orexin 1 receptor (OX1R); OX1R-expressing cells, FRET antagonist read-out; O43613; 330,000 tested, 1.8% active; AID 485270; inhibition, % at 6.6 µM; in the data active means inhibition mostly above about 38%, no sharp cut-off; inactive means mostly below about 40%
# Target sequence (O43613 whole entry, looked up): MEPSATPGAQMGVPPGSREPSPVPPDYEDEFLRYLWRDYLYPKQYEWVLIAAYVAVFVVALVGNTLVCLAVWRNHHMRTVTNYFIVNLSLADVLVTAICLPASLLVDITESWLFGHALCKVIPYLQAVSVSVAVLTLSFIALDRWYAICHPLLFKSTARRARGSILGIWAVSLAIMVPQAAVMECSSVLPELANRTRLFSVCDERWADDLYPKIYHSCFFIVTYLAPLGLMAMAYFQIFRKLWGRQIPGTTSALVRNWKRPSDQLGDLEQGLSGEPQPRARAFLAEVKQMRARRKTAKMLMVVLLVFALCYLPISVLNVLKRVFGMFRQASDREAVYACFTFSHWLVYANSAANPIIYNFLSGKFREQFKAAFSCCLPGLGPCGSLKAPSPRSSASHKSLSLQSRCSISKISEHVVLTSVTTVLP
# TAAR1 agonist = human TAAR1 agonism; AID 624467; activation, % at 3 µM; CHO RD-HGA16 TAAR1, Fluo-8 calcium fluorescence; vehicle wells 0%, saturating PEA agonist 100%; 360,000 tested, 0.99% active;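 active means activation above the mean activation of all test compounds in the run plus 3 SD, cut at about 38% in these data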
#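 System: CHO-derived RD-HGA16 cells with stable Gα16 and human TAAR1 / Times: 17-24 h plating, Fluo-8 75 min 37 °C, 30 min RT / Technique: calcium-sensitive Fluo-8 signal, excitation 470-495, emission 515-575 nm / Measure: % activation relative to PEA EC100 response / Benchmarks: DMSO and PEA EC100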
# OX1R antag-2 = antagonists of human orexin 1 receptor | 330,000 tested, 0.43% active | AID 434989 | CHO/OX1R cells, Fluo-8 calcium fluorescence, orexin A | O43613 | inhibition, % at 5 µM;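 active means inhibition above its plate's threshold, mean inhibition of all tested compounds on the plate plus 3 SD, cut at about 37% in these data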
# TAAR1 antagonist = human TAAR1 antagonism; CHO RD-HGA16 TAAR1, Fluo-8 calcium fluorescence, antagonist; 360,000 tested, 1.5% active; inhibition, % at 3 µM; Q96RJ0;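 active means inhibition above a per-plate cutoff, the mean inhibition of test compounds on that plate plus 3 SD, cut at about 49% in these data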
#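 Test system: hTAAR1-expressing CHO RD-HGA16 cells, Gα16-coupled; Probe or stimulus: EC80 β-phenethylamine stimulus; Compound dosing: single nominal final test compound concentration of 3 µM; Timing: 140 s kinetic read after compound, 140 s after agonist; Signal: Fluo-8 calcium-sensitive fluorescence; Measure: % inhibition of agonist calcium response; Controls: DMSO and EC80 PEA controls.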
# CHO parental Ca = signal in parental CHO cells, OX1R antagonist counter-screen; parental CHO-K1, ATP-induced calcium, Fluo-8 fluorescence; inhibition, % at 5.6 µM; 330,000 tested, 0.63% active; AID 463079;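 active means inhibition above that plate's mean sample inhibition plus 3 SD, cut at about 26% in these data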
#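 Assay system – parental CHO cells · Reagent – ATP stimulus · Detection – intracellular calcium via Fluo-8 no-wash fluorescent dye · Evaluation – percent inhibition of ATP-evoked calcium rise, normalized to controls · Controls – ATP wells versus no-ATP DMSO wells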
# Hits are given with their value; 0 = inactive; - = not tested or not shown. Shown are actives, neighbours in structure and some others; about 4.3% of the full set was active somewhere.
SMILES,GalR3 antag,OX1R antag-1,TAAR1 agonist,OX1R antag-2,TAAR1 antagonist,CHO parental Ca
Cc1cc(SCC(=O)N2CCC(c3noc4ccc(F)cc34)CC2)nc2ccccc12,0,49,0,0,0,0
COCC(=O)Nc1ccc2c(c1)[C@@H]1C[C@H](CC(=O)OC)O[C@@H](CO)[C@@H]1O2,0,-,0,-,0,-
Cc1ccc(NC(=O)CCC(=O)c2ccc(F)cc2)cc1Cl,0,0,0,0,0,0
CCOc1cc(N(CC)CC)ccc1/C=C(/C#N)c1nc2ccccc2[nH]1,0,71,48,109,92,70
Cc1ccc(-n2c(C)nn(Cc3ccc([N+](=O)[O-])cc3)c2=O)cc1,0,0,0,0,0,0
CCCCNC(=O)CSc1nc2ccc(N3CCOCC3)cc2c(=O)n1CCc1ccccc1,0,0,0,0,0,0
COc1ccccc1N(CC(=O)NCCSc1ccccn1)S(=O)(=O)c1ccccc1,0,51.1,0,0,0,0
Cc1sc2ncnc(N3CCC(C(=O)Nc4ccc(Cl)c(Cl)c4)CC3)c2c1C,0,0,0,0,0,0
COC(=O)C1=C(C)N(C)C(=NCC2CC2)NC1c1ccc(Cl)cc1 (stereo not drawn),0,-,0,-,0,-
c1ccc2c(c1)[nH]c1nc3nncn3nc12,0,53,0,0,0,0
CN(CC(=O)Nc1ccc(F)cc1)C(=O)CNC(=O)C1CCCCC1,0,0,0,0,0,0
CCCNC(=O)C1(C)CCN(Cc2noc(-c3ccccc3OC)n2)C1 (stereo not drawn),0,-,0,-,0,-
CCn1c(SCC(=O)Nc2ccc3c(c2)OCCO3)nnc1-c1c[nH]c2ccccc12,-,38.3,0,0,0,0
O=C(NC1CCCCC1)c1[nH]c(C(F)(F)F)nc1-c1ccccc1,0,-,0,-,0,-
COc1ccc(-c2cnc[nH]2)cc1,0,0,0,0,0,0
COc1ccc2ccccc2c1/C=N/NC(=O)c1nnn(-c2nonc2N)c1C(C)C,0,60.4,0,0,55.2,0
COc1ccc2nc(NC(=O)Nc3cccc4ccccc34)sc2c1,0,42,0,0,0,0
Cc1nc2cc(-c3sccc3-n3cccc3)nn2c(C)c1C,0,52,0,0,0,0
COC(=O)c1cc2c(c3c4cc(OC)ccc4n(S(=O)(=O)c4cccc(C)c4)c13)C(=O)N(Cc1ccc(N(C)C)cc1)C2,0,-,0,-,0,-
COc1cccc(NS(=O)(=O)c2ccc3c(c2)NC(=O)C(C)S3)c1 (stereo not drawn),0,0,0,0,0,0
Cn1c(=O)n(CC(=O)NCC2CCCO2)c(=O)c2c3c(sc21)COC(C)(C)C3 (stereo not drawn),0,0,0,0,0,0
CCCCc1c(-c2ccccc2OC)ncn1Cc1ccccc1Cl,0,-,0,-,0,-
O=C(CN1CCN(CCN2C(=O)c3cccc4cccc(c34)C2=O)CC1)c1ccc(F)cc1,0,45,0,0,0,0
COC(=O)C1=C(C)N(c2cccc(C)c2)C(=O)/C1=C\c1cccs1,0,0,47.8,0,0,0
CN1CCN(c2cc(N3CCN(C(=O)c4ccco4)CC3)c3c4c(onc24)-c2ccccc2C3=O)CC1,-,0,-,0,-,0
SMILES,GalR3 antag,OX1R antag-1,TAAR1 agonist,OX1R antag-2,TAAR1 antagonist,CHO parental Ca
COc1ccc(CCNC(=O)c2cccs2)cc1OC,0,0,0,0,0,0
Cc1cc(C)c(C(N)=O)c(SCC(=O)c2cc(C)n(-c3cc(C)on3)c2C)n1,0,0,0,0,0,31
Cc1cc(/C=N/Nc2nc(N)ncc2[N+](=O)[O-])c(C)n1-c1ccccc1F,-,44,-,0,-,0
O=C(N/N=C/c1cc([N+](=O)[O-])ccc1O)c1cccc2cc[nH]c12,0,0,0,49,0,57
COc1ccc(Cl)cc1NC(=O)CSc1nnc(CNC(=O)c2cccs2)o1,0,0,0,0,0,0
COCCN1C(=O)/C(=C/c2ccc(OCc3ccc(C(=O)O)cc3)c(OC)c2)SC1=Nc1ccccc1,0,0,0,0,73,0
Cc1ccc(CSc2nccc(-c3c(C)nc4ccccn34)n2)cc1,0,0,0,0,0,0
O=C(N/N=C/C(Br)=C\c1ccccc1)c1cccs1,0,39.6,0,0,0,0
CCn1c(C(=O)N2CCC(C(=O)NCc3cccs3)CC2)cc2sccc21,-,0,0,0,0,0
CCOC(=O)COn1c(=O)c(-c2ccc(OC)c(OC)c2)[n+]([O-])c2ccccc21,0,51,0,0,0,0
O=C(CCCCCN1C(=O)c2cccc3cccc(c23)C1=O)NCCO,0,52,0,0,0,0
Cc1cccc(C)c1NC(=O)CNC(=O)CCCN1C(=O)c2cccc3cccc(c23)C1=O,0,0,0,0,0,0
CC(C)Sc1nc2c([nH]1)c(=N)ncn2Cc1ccccc1,0,0,0,0,0,0
COc1cc(NC(=O)COC(=O)CCc2cc(OC)c(OC)c(OC)c2)cc(OC)c1,0,0,0,0,0,0
CN(Cc1ccc2c(c1)CCCN2C)C(=O)[C@@H](Cc1ccccc1)NC(=O)[C@H]1O[C@@H](n2ccc(=O)[nH]c2=O)[C@H](O)[C@@H]1O,0,-,0,-,0,-
O=C(Cc1ccccc1)Nc1cccc(S(=O)(=O)N2CCCCCC2)c1,0,0,0,0,0,0
O=C(/C=C/c1cccs1)c1ccc(NC(=O)c2cccc(Br)c2)cc1,0,0,0,0,55,0
CC(=O)c1ccc(NC(=O)c2ccc3c(=O)n4c(nc3c2)CCCCC4)cc1,0,0,0,0,0,0
C[C@@H]1CN(c2ccc(N3CCNC[C@H]3C)cc2C#N)CCN1Cc1ccccc1,0,-,0,-,0,-
C/C=C/C=C/C(=O)c1cc(C)c(OC(=O)CNC(=O)OC(C)(C)C)c(C)c1O,0,-,0,-,0,-
O=C(c1cc(=O)[nH]c2ccccc12)N1CCN(Cc2ccc3c(c2)OCO3)CC1,0,-,0,-,0,-
Cc1ccnc(NC(=O)c2cccc(NC(=O)CC3SC(N4CCCCC4)=NC3=O)c2)c1 (stereo not drawn),0,0,0,0,0,0
CNCC(=O)Nc1ccc(Cl)c(C(F)(F)F)c1,0,0,0,0,0,0
O=C(CN1CCN(Cc2ccc3c(c2)OCO3)CC1)Nc1ccc(F)cc1,0,0,41,0,0,0
CC(C)C[C@H]1COc2cc(N3CCC[C@@H]3CO)ccc2S(=O)(=O)N1,0,-,0,-,0,-
O=C(OCCO)c1c(-c2ccccc2)oc2c1C(OCCO)CCC2 (stereo not drawn),0,-,0,-,0,-
Cc1cccc(N2C(=O)c3cccc4c(N(C)CCO)ccc(c34)C2=O)c1,-,0,-,46,-,0
